Screening results as filed in PubChem.
V1R ag counter = counter-screen for oxytocin receptor agonists: human V1a receptor agonists; AID 2797; activation, % at 3 µM; 0.25% of 320,000 active; CHO-V1R cells, Fluo-8 calcium fluorescence, agonist mode; 0% DMSO, 100% 3 nM vasopressin; P37288;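 active = activation above the mean activation of all tested compounds plus 3 SD, per screening run, cut at about 20% in these data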;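 note: signal is peak over basal fluorescence ratio across a 100 second FLIPR read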
TAAR1 antagonist = antagonists of human TAAR1; inhibition, % at 3 µM; AID 624466; 1.5% of 360,000 active; CHO RD-HGA16 TAAR1, Fluo-8 calcium fluorescence, antagonist;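 active = inhibition above a per-plate cutoff, the mean inhibition of test compounds on that plate plus 3 SD, cut at about 49% in these data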
Target sequence (Q96RJ0 whole entry, looked up): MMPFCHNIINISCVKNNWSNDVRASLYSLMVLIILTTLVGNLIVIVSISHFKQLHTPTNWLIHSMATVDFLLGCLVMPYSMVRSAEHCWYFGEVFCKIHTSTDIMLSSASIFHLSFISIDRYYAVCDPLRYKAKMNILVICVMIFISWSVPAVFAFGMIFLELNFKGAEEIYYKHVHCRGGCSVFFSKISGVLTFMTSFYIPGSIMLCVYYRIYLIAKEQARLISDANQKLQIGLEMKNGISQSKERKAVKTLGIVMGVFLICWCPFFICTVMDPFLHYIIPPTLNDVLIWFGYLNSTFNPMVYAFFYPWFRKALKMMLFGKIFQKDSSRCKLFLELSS
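System: RD-HGA16 CHO cells with stable hTAAR1 and Gα16 | Probe or stimulus: EC80 β-phenethylamine stimulus | Dosing: 3 µM, single point | Times: Dye loading 75 min at 37 °C, then 30 min room temperature | Measured by: Fluo-8 calcium-sensitive fluorescence | Read-out basis: % inhibition of agonist calcium response | Replicates: n of 1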
OXTR agonist = human OXTR agonism | P30559 | CHO-OTR cells, Fluo-8 calcium fluorescence; normalized: DMSO 0%, oxytocin 100% | activation, % at 3 µM | 0.32% of 320,000 active;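 active = activation above the mean of all tested compounds plus 3 SD, cutoff set per screening run, cut at about 20% in these data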;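 note: peak over basal fluorescence ratio from a 100 s FLIPR kinetic read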
Target sequence (P30559 whole entry, looked up): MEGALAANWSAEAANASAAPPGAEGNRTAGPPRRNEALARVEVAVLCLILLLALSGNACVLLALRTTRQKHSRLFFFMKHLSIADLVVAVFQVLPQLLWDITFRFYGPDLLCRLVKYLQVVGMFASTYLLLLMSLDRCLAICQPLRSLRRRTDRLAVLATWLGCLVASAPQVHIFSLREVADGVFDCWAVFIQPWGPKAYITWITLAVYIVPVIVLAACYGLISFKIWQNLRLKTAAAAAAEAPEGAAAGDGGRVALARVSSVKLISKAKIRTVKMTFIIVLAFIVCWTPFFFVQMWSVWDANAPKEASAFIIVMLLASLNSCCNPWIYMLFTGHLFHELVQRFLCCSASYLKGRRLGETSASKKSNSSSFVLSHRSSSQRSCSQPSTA
OXTR potentiate = human OXTR potentiation. P30559. AID 2445. activation, % at 3 µM. CHO-OTR cells, Fluo-8 calcium fluorescence, potentiator mode; 0% = oxytocin EC15, 100% = EC100. 0.061% of 320,000 active;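 active = activation above that plate's cutoff, the mean activation of tested compounds plus 3 SD, cut at about 6.6% in these data, passing the limit was not always enough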
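test system = CHO-OTR cells, human receptor | compound = single-point 3.0 µM | schedule = 6 min compound pre-incubation at room temperature, 100 s kinetic read | signal = Fluo-8 no-wash calcium dye fluorescence, excitation 470-495 nm, emission 515-575 nm | repeats = single well per compound, singlicate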
TAAR1 ag = agonists of human TAAR1; 0.99% of 360,000 active; Q96RJ0; activation, % at 3 µM; CHO RD-HGA16 TAAR1, Fluo-8 calcium fluorescence; vehicle wells 0%, saturating PEA agonist 100%;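 active = activation above the mean activation of all test compounds in the run plus 3 SD, cut at about 38% in these data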
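System: CHO RD-HGA16 cells carrying human TAAR1 plus Gα16; Incubation: 17-24 h seeding, 75 min 37 °C dye, 30 min RT; Measured by: Fluo-8 fluorescence, 5 s baseline then 140 s kinetic read; Control set: DMSO and PEA EC100; Replication: single well for each compound.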
TAAR1 nonsel count = counter-screen for TAAR1 antagonists: nonselective antagonists | shares compounds with TAAR1 antagonist | counterscreen cell line, calcium fluorescence, antagonist mode | inhibition, % at 3 µM | 77% of 2,400 active | AID 651780; in the data active = inhibition above about 22%;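 note: CHO-Ga16 host cells stimulated with ATP at an EC80 level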
TAAR1 antag conf = human TAAR1 antagonism, confirmed. shares compounds with TAAR1 antagonist. TAAR1-expressing cells, fluorescence antagonist read-out. inhibition, % at 3 µM. 40% of 2,400 active; in the data active = inhibition above about 49%;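 note: CHO-Ga16 host cells challenged with agonist PEA near its EC80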
Ga16 ag counter-1 = nonselective Ga16 agonism, counter-screen; shares compounds with TAAR1 antagonist; Ga16-expressing cells, calcium fluorescence, agonist counterscreen; activation, % at 3 µM; 18% of 2,400 active; AID 651953; in the data active = activation above about 12%
TAAR1 ag counter = TAAR1 agonism, antagonist counter-screen; hTAAR1 cell line, fluorescence activation, agonist mode; shares compounds with TAAR1 antagonist; 2% of 2,400 active; activation, % at 3 µM; in the data active = activation above about 37%;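 note: CHO cells stably expressing TAAR1 with calcium dye readout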
TAAR1 ag conf = human TAAR1 agonism, confirmed | shares compounds with TAAR1 ag | CHO RD-HGA16 TAAR1, Fluo-8 calcium fluorescence; scaled: DMSO 0%, maximal phenethylamine 100% | activation, % at 3 µM | 82% of 2,400 active;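 active = activation above a cutoff set at the run's mean compound activation plus 3 SD, cut at about 39% in these data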
Ga16 ag counter-2 = nonselective agonism, TAAR1 counter-screen; shares compounds with TAAR1 ag; activation, % at 3 µM; CHO-Ga16 parental, Fluo-8 calcium fluorescence; normalized to maximal ATP response, DMSO zero; 50% of 2,400 active;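 active = activation above the run cutoff, the mean activation over all tested wells plus 3 SD, cut at about 12% in these data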
TAAR1 desensitize = TAAR1 response desensitization, agonist counter-screen. CHO RD-HGA16 hTAAR1, Fluo-8 calcium, beta-PEA response inhibition. inhibition, % at 3 µM. shares compounds with TAAR1 ag. AID 651951. 46% of 2,400 active;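 active = inhibition above the run cutoff, the mean inhibition of all test compounds plus 3 SD, cut at about 49% in these data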;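 note: beta-PEA stimulus applied at its EC80; loss of beta-PEA calcium signal after compound pretreatment read as receptor desensitization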
Ga16 antag count = nonselective Ga16 antagonist in TAAR1 agonist counter-screen | shares compounds with TAAR1 ag | CHO-Ga16 ATP-induced calcium, Fluo-8 fluorescence | inhibition, % at 3 µM | 39% of 2,400 active | AID 651952;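 active = inhibition above the plate's mean compound inhibition plus 3 SD, computed per plate, cut at about 22% in these data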
Of the large screens only hits and unclear results are named; the others gave an inactive call (follow-up assays come after a bar, where shown). An excerpt weighted towards active compounds, which were near 2.3% of everything screened.

CCCCCn1c(=O)c(C(=O)Nc2ncccc2C)c(O)c2ccccc21	V1R ag counter 39.0, OXTR agonist 53.7, TAAR1 ag 54.1 | TAAR1 ag conf 54.0 | Ga16 ag counter-2 86.3 | TAAR1 desensitize inactive | Ga16 antag count 43.6
CCCCOc1ccc(CCN)cc1Cl	TAAR1 antagonist 67, TAAR1 ag 87 | TAAR1 ag conf 99 | Ga16 ag counter-2 18 | TAAR1 desensitize 84 | Ga16 antag count inactive
CCCCn1c(=O)c(C(=O)Nc2ccccc2C)c(O)c2ccccc21	none (no result: TAAR1 antagonist, TAAR1 ag)
CCOP(=O)(OCC)C(NC(=O)c1ccccc1Cl)=C(Cl)Cl	none
CCOC(=O)C(O)(c1ccc(N(CC)C(=O)OC)cc1)C(F)(F)F (stereo unspecified)	none
CCOC(=O)C(O)(c1ccc(NC(=S)NC(=O)c2ccc(Cl)cc2Cl)c(C)c1)C(F)(F)F (stereo unspecified)	V1R ag counter 34.2, TAAR1 antagonist 99.2, OXTR agonist 32.0, TAAR1 ag 76.1 | TAAR1 ag conf 95.8 | Ga16 ag counter-2 55.7 | TAAR1 desensitize 106.6 | Ga16 antag count 84.6
NCC(=O)c1ccccc1	TAAR1 antagonist 52.7, TAAR1 ag 88.8 (no result: V1R ag counter, OXTR agonist, OXTR potentiate) | TAAR1 ag conf 89.1 | Ga16 ag counter-2 inactive | TAAR1 desensitize 87.9 | Ga16 antag count inactive
CCC1(Oc2ccccc2)C(=O)NC(=O)NC1=O	none (no result: V1R ag counter, OXTR agonist, OXTR potentiate)
COc1ccc(CNCCc2c[nH]c3ccccc23)c(OC)c1C	none
OC(c1ccccc1)(c1ccccc1)c1ccncc1	none
O=C(NCCN1CCC2(CC1)C(=O)NCN2c1ccccc1)c1ccc(Cl)c(Cl)c1	TAAR1 antagonist 106.1, TAAR1 ag 113.2 (no result: V1R ag counter, OXTR agonist, OXTR potentiate) | TAAR1 ag conf 124.3 | Ga16 ag counter-2 94.8 | TAAR1 desensitize 106.8 | Ga16 antag count 102.8
O=C(CCCN1CCC2(CC1)C(=O)NCN2c1ccccc1)c1ccc(F)cc1	V1R ag counter 28.2, TAAR1 antagonist 106.0, OXTR agonist 41.5, TAAR1 ag 153.7 | TAAR1 ag conf 131.3 | Ga16 ag counter-2 115.7 | TAAR1 desensitize 106.5 | Ga16 antag count 103.1
COc1cccc(C(=O)C2CCCN(Cc3ccon3)C2)c1 (stereo unspecified)	none
COc1ccccc1CCNCc1cc2c(cc1[N+](=O)[O-])OCO2	none (no result: TAAR1 antagonist, TAAR1 ag) | Ga16 ag counter-2 inactive | Ga16 antag count inactive
N#Cc1c(N2CCNCC2)nc(-c2ccco2)c2c1CCCC2	TAAR1 ag 79.7 | TAAR1 ag conf 96.1 | Ga16 ag counter-2 16.5 | TAAR1 desensitize 90.5 | Ga16 antag count inactive
C=C1C(C)C2C(Cc3ccccc3)NC(=O)C23OC(=O)/C=C/C(O)CCCC(C)C/C=C/C3C1O (stereo unspecified)	TAAR1 antagonist 69.8 (no result: V1R ag counter, OXTR agonist, OXTR potentiate) | TAAR1 nonsel count inactive | TAAR1 antag conf 50.1 | Ga16 ag counter-1 13.2 | TAAR1 ag counter inactive
C[CH2][Hg][S]c1ccccc1C(=O)O	TAAR1 antagonist 96, OXTR potentiate 12, TAAR1 ag 120 | TAAR1 ag conf 44 | Ga16 ag counter-2 59 | TAAR1 desensitize 73 | Ga16 antag count 84
O=C1C2CCCN2C(c2ccc(Cl)c(Cl)c2)N1c1ccccn1 (stereo unspecified)	none
COc1ccc(CCN)cc1O	TAAR1 ag 47 | TAAR1 ag conf 62 | Ga16 ag counter-2 inactive | TAAR1 desensitize inactive | Ga16 antag count inactive
Cn1cccc1CNCCc1ccccc1F	TAAR1 antagonist 67, TAAR1 ag 63 | TAAR1 ag conf 102 | Ga16 ag counter-2 inactive | TAAR1 desensitize 82 | Ga16 antag count inactive
O=C(NCCN1CCC2(CC1)C(=O)NCN2c1ccccc1)c1ccccc1C(F)(F)F	none (no result: V1R ag counter, OXTR agonist, OXTR potentiate)
CCOC(=O)C(O)(c1ccc(NC(=S)NC(=O)c2ccc(Cl)cc2Cl)cc1)C(F)(F)F (stereo unspecified)	V1R ag counter 33.8, TAAR1 antagonist 79.2, OXTR agonist 50.6, TAAR1 ag 78.3 | TAAR1 ag conf 74.5 | Ga16 ag counter-2 44.9 | TAAR1 desensitize 93.1 | Ga16 antag count 73.2
Cc1ccc(-n2c(C)nc3ccccc3c2=O)cc1C	none
CC(=O)c1cn(CC(=O)NCCc2c[nH]c3ccccc23)c2ccccc12	none
CC1CN=C(NC(C)c2ccccc2)S1 (stereo unspecified)	none
CCOC(=O)C(O)(c1ccc(NC(=O)Oc2ccccc2)cc1)C(F)(F)F (stereo unspecified)	none
CC(C)Oc1ccc(CCN)cc1Cl	TAAR1 ag 52 | TAAR1 ag conf 68 | Ga16 ag counter-2 inactive | TAAR1 desensitize inactive | Ga16 antag count inactive
COc1ccc(CNCCc2ccccc2F)c(OC)c1C	TAAR1 antagonist 73, TAAR1 ag 84 | TAAR1 ag conf 93 | Ga16 ag counter-2 inactive | TAAR1 desensitize 80 | Ga16 antag count inactive
CCN(CC)c1ccc(/C=C2/C(=O)NC(=O)N(Cc3ccco3)C2=O)cc1	TAAR1 ag 44.9 | TAAR1 ag conf 66.1 | Ga16 ag counter-2 30.0 | TAAR1 desensitize inactive | Ga16 antag count 34.3
C#CCN(C)C(C)Cc1ccccc1 (stereo unspecified)	none
